ChEMBL document CHEMBL4330067, “Synthesis and mechanistic studies of diketo acids and their bioisosteres as potential antibacterial agents” (Eur J Med Chem, 2019)
Values after ≈ are worked out from the molar mass of the structure shown.

What was measured:
[1] = tested on: Mycobacterium tuberculosis; experiment: Inhibition of Mycobacterium tuberculosis methionine aminopeptidase 1C at 100 uM using Met-AMC as substrate relative to control
How it was run: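 Purified MtMetAP1c (4 µM) in 50 mM Hepes pH 7.5 with 150 mM KCl and CoCl2 at three molar equivalents of enzyme. Substrate was L-Met-AMC at 50, 100 or 150 µM. Compounds came from 10 mM DMSO stocks. Percent inhibition was taken against the uninhibited control.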

Homo sapiens = organism: Homo sapiens; experiment: Inhibition of human methionine aminopeptidase 1B at 100 uM using Met-AMC as substrate relative to control
How it was run: (§1)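 Purified MetAP at 4 µM in 50 mM HEPES with 150 mM KCl and CoCl2 at 3 molar equivalents of enzyme. pH 7.5 for SpMetAP1a and EfMetAP1a, pH 8.0 for HsMetAP1b. Substrate L-Met-AMC at 50, 100 and 150 µM. Compounds (10 mM DMSO stocks) tested over 1 to 120 µM for % inhibition; Ki by Dixon method.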

Escherichia coli [2] = experiment: Antibacterial activity against Escherichia coli ATCC 25922 after 24 hrs by broth dilution assay; type: functional; details: ATCC 25922, 24 h
How it was run: (§2)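 Broth dilution per NCCLS in nutrient broth, serial dilutions 1000 to 7.8 µg/mL, DMSO below 4% final. Inoculum approx. 2.5×10⁶ cells/mL, 37 °C with shaking at 150 rpm for 24 h. MIC taken as the lowest concentration with no visible growth. Ciprofloxacin served as positive control.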

Enterococcus faecalis [3] = experiment: Antibacterial activity against Enterococcus faecalis MTCC 439 after 24 hrs by broth dilution assay; type: functional; details: MTCC 439, 24 h; how it was run: as §2
[4] = Inhibition of human methionine aminopeptidase 1B using Met-AMC as substrate by Dixon method; how it was run: as §1
Salmonella typhimurium = experiment: Antibacterial activity against Salmonella typhimurium MTCC 3224 after 24 hrs by broth dilution assay; type: functional, Salmonella enterica subsp. enterica serovar Typhimurium; details: Salmonella enterica, MTCC 3224, 24 h; how it was run: as §2
Streptococcus pneumoniae [5] = experiment: Antibacterial activity against Streptococcus pneumoniae MTCC 655 after 24 hrs by broth dilution assay; type: functional; details: MTCC 655, 24 h; how it was run: as §2
Klebsiella pneumoniae = experiment: Antibacterial activity against Klebsiella pneumoniae ATCC 700603 after 24 hrs by broth dilution assay; type: functional; details: Klebsiella pneumoniae, 700603, 24 h; how it was run: as §2
Pseudomonas aeruginosa = experiment: Antibacterial activity against Pseudomonas aeruginosa MTCC 2453 after 24 hrs by broth dilution assay; type: functional; details: MTCC 2453, 24 h; how it was run: as §2
[6] = Inhibition of Mycobacterium tuberculosis methionine aminopeptidase 1C using Met-AMC as substrate by Dixon method
Streptococcus pneumoniae [7] = experiment: Inhibition of Streptococcus pneumoniae methionine aminopeptidase 1A at 100 uM using Met-AMC as substrate relative to control; how it was run: as §1
[8] = Inhibition of Streptococcus pneumoniae methionine aminopeptidase 1A using Met-AMC as substrate by Dixon method; how it was run: as §1
Enterococcus faecalis [9] = experiment: Inhibition of Enterococcus faecalis methionine aminopeptidase 1A at 100 uM using Met-AMC as substrate relative to control; how it was run: as §1
[10] = Inhibition of Enterococcus faecalis methionine aminopeptidase 1A using Met-AMC as substrate by Dixon method; how it was run: as §1
Escherichia coli [11] = experiment: Antibacterial activity against Escherichia coli MRC17 after overnight incubation; type: functional
How it was run: (§3)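 Multidrug-resistant E. coli isolates in Luria broth, test range 8 to 1024 µg/mL (ciprofloxacin 0.49 to 63.3 µg/mL). Inoculum 10 µL of a 1000-fold diluted 0.1 OD600 culture, incubated overnight at 37 °C. OD read at 600 nm. % inhibition = (a−b)/a×100, with media and compound-colour blanks subtracted.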

Escherichia coli [12] = experiment: Antibacterial activity against Escherichia coli MRC24 after overnight incubation; type: functional; how it was run: as §3
Escherichia coli [13] = experiment: Antibacterial activity against Escherichia coli MRAE26 after overnight incubation; type: functional; how it was run: as §3
Escherichia coli [14] = experiment: Antibacterial activity against Escherichia coli MRAE32 after overnight incubation; type: functional; how it was run: as §3
Escherichia coli [15] = experiment: Antibacterial activity against Escherichia coli MRAE33 after overnight incubation; type: functional; how it was run: as §3
Escherichia coli [16] = experiment: Antibacterial activity against Escherichia coli MROB11 after overnight incubation; type: functional; how it was run: as §3
Escherichia coli [17] = experiment: Antibacterial activity against Escherichia coli MRAE44 after overnight incubation; type: functional; how it was run: as §3
Escherichia coli [18] = experiment: Antibacterial activity against Escherichia coli MRA11 after overnight incubation; type: functional; how it was run: as §3

| SMILES | inhibition [1] [%] | inhibition (Homo sapiens) [%] | MIC (Escherichia coli [2]) [µg/mL] | MIC (Enterococcus faecalis [3]) [µg/mL] | Ki [4] [µM] | MIC (Salmonella typhimurium) [µg/mL] | MIC (Streptococcus pneumoniae [5]) [µg/mL] | MIC (Klebsiella pneumoniae) [µg/mL] | MIC (Pseudomonas aeruginosa) [µg/mL] | Ki [6] [µM] | inhibition (Streptococcus pneumoniae [7]) [%] | Ki [8] [µM] | inhibition (Enterococcus faecalis [9]) [%] | also measured |
| --- | --- | --- | --- | --- | --- | --- | --- | --- | --- | --- | --- | --- | --- | --- |
| CCOC(=O)/C(O)=C/C(=O)c1ccccc1C | 55.8 | 61.4 | 250 (≈ 1070 µM) | 250 (≈ 1070 µM) | 74.3 | 1000 (≈ 4270 µM) | 250 (≈ 1070 µM) | 1000 (≈ 4270 µM) | 1000 (≈ 4270 µM) | 36.7 | 50.3 | 98.5 | 43.5 | – |
| Cc1c(C(=O)/C=C(\O)C(=O)O)oc2ccc(Br)cc12 | 93.5 | 88.2 | 1000 (≈ 3080 µM) | 62.5 (≈ 192 µM) | 32.7 | 500 (≈ 1540 µM) | 62.5 (≈ 192 µM) | 1000 (≈ 3080 µM) | 125 (≈ 384 µM) | 26.3 | 93.4 | 27.5 | 91.9 | Ki [10]: 17.7 µM |
| C[C@@H](NC(=O)c1cc(-c2ccc(Cl)cc2)no1)C(=O)O | 51.7 | 47.2 | – | – | – | – | – | – | – | 94.6 | 43.7 | – | 23.6 | – |
| COC(=O)[C@@H](C)NC(=O)c1cc(-c2ccc(Cl)cc2)no1 | 53.2 | 43.1 | – | – | – | – | – | – | – | 134 | 43.8 | – | 15.4 | – |
| CCOC(=O)c1cc(-c2ccc(Cl)cc2)no1 | 47.4 | 66.3 | 500 (≈ 1990 µM) | 500 (≈ 1990 µM) | 160 | > 1000 | 1000 (≈ 3970 µM) | 1000 (≈ 3970 µM) | 500 (≈ 1990 µM) | 152 | 40.3 | – | 19.4 | – |
| CCOC(=O)c1cc(-c2oc3ccc(Br)cc3c2C)no1 | 41.3 | 43.6 | – | – | – | – | – | – | – | – | 40.6 | – | 21.1 | – |
| Cc1c(-c2cc(C(=O)N[C@H](C)C(=O)O)on2)oc2ccc(Br)cc12 | 33.2 | 93.4 | 500 (≈ 1270 µM) | 125 (≈ 318 µM) | 3.11 | 500 (≈ 1270 µM) | 250 (≈ 636 µM) | > 1000 | 1000 (≈ 2540 µM) | – | 42.8 | – | 34.6 | – |
| O=C(O)c1cc(-c2ccc(Cl)cc2)no1 | 58.2 | 43.9 | – | – | – | – | – | – | – | 71.8 | 39.7 | – | 20 | – |
| CCOC(=O)c1cc(-c2ccccc2C)no1 | 47.1 | 48.9 | – | – | 123 | – | – | – | – | – | 41.4 | – | 27.6 | – |
| Cc1ccccc1C(=O)/C=C(\O)C(=O)O | 65.7 | 52.3 | 250 (≈ 1210 µM) | 500 (≈ 2420 µM) | 73.8 | 1000 (≈ 4850 µM) | 500 (≈ 2420 µM) | 1000 (≈ 4850 µM) | 1000 (≈ 4850 µM) | 37.5 | 62.8 | 87.5 | 54.7 | Ki [10]: 62.6 µM |
| Cc1ccccc1-c1cc(C(=O)N[C@H](C)C(=O)O)on1 | 40.9 | 50.2 | – | – | 86.9 | – | – | – | – | – | 44.6 | – | 43.4 | – |
| Cc1ccccc1C(=O)/C=C(\O)C(=O)N[C@H](C)C(=O)O | 47.7 | 59.2 | 1000 (≈ 3610 µM) | 500 (≈ 1800 µM) | 54 | 1000 (≈ 3610 µM) | 500 (≈ 1800 µM) | 1000 (≈ 3610 µM) | 1000 (≈ 3610 µM) | – | 58 | 59.9 | 63.2 | Ki [10]: 64 µM |
| CCOC(=O)/C(O)=C/C(=O)c1oc2ccc(Br)cc2c1C | 91.6 | 86 | 250 (≈ 708 µM) | 250 (≈ 708 µM) | 19.8 | 1000 (≈ 2830 µM) | 250 (≈ 708 µM) | 500 (≈ 1420 µM) | 1000 (≈ 2830 µM) | 18.2 | 73 | 68.2 | 93.3 | Ki [10]: 10.8 µM |
| COC(=O)[C@@H](C)NC(=O)/C(O)=C/C(=O)c1ccccc1C | 67.1 | 51.9 | 1000 (≈ 3430 µM) | 500 (≈ 1720 µM) | 113 | 1000 (≈ 3430 µM) | 125 (≈ 429 µM) | 1000 (≈ 3430 µM) | 1000 (≈ 3430 µM) | 32.6 | 57 | 51.9 | 59.6 | Ki [10]: 60.4 µM |
| O=C(O)c1cn(C2CC2)c2cc(N3CCNCC3)c(F)cc2c1=O [CIPROFLOXACIN] | – | – | – | 0.0625 (≈ 0.189 µM) | – | 0.0156 (≈ 0.0471 µM) | 0.312 (≈ 0.942 µM) | 0.25 (≈ 0.754 µM) | – | – | – | – | – | ICmax (Escherichia coli [11]): 63.3 µg/mL; MIC (Escherichia coli [11]; Escherichia coli, MRC17): 128 µg/mL (≈ 386 µM); ICmax (Escherichia coli [12]): 1.975 µg/mL; ICmax (Escherichia coli [13]): 1.975 µg/mL; ICmax (Escherichia coli [14]): 63.3 µg/mL; ICmax (Escherichia coli [15]): 7.9 µg/mL; ICmax (Escherichia coli [16]): 1.975 µg/mL; ICmax (Escherichia coli [17]): 63.3 µg/mL; ICmax (Escherichia coli [18]): 63.3 µg/mL; MIC (Escherichia coli [18]; Escherichia coli, MRA11): 128 µg/mL (≈ 386 µM) |
| COC(=O)[C@@H](C)NC(=O)c1cc(-c2oc3ccc(Br)cc3c2C)no1 | – | 45.1 | – | – | – | – | – | – | – | – | 36.5 | – | 18.8 | – |
| CCOC(=O)/C(O)=C/C(=O)c1ccc(Cl)cc1 | 70.5 | 61 | 500 (≈ 1960 µM) | 250 (≈ 982 µM) | 56.1 | 500 (≈ 1960 µM) | 500 (≈ 1960 µM) | > 1000 | 500 (≈ 1960 µM) | 39.5 | 55.3 | 62.6 | 27.3 | – |
| Cc1c(-c2cc(C(=O)O)on2)oc2ccc(Br)cc12 | 39.1 | 47.3 | – | – | – | – | – | – | – | – | 43.2 | – | 40.3 | – |
| COC(=O)[C@@H](C)NC(=O)c1cc(-c2ccccc2C)no1 | 45.9 | 51.1 | – | – | 137 | – | – | – | – | – | 37 | – | 24.9 | – |
| Cc1ccccc1-c1cc(C(=O)O)on1 | 43.7 | 49 | – | – | 104 | – | – | – | – | – | 42.4 | – | 32 | – |
